Where no end group is shown, it is not given here.
T1: Ube2g2 (Homo sapiens, UniProt P60604)
T1 sequence (P60604 1-165): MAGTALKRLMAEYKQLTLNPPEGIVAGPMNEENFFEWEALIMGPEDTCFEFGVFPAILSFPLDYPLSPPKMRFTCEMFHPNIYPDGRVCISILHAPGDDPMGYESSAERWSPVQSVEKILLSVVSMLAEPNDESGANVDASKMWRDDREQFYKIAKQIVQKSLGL

T2: Ube2g2:G2BR complex (Homo sapiens, UniProt P60604+Q9UKV5)
T2 sequence (P60604 1-165): T1 sequence (P60604 1-165)
T2 sequence (Q9UKV5 574-600 partner limits assumed): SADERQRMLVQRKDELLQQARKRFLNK

T3: Ube2g2:G2BR complex ( | human, UniProt P60604 1-165; Q9UKV5 574-600)
T3 sequence 1: T1 sequence (P60604 1-165)
T3 sequence 2: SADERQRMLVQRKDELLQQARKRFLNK

B1: gp78 RING finger (aa 313-380) (domain or fragment, human, UniProt Q9UKV5 313-380, looked up)
chain: KNYLRVVGNMEARFAVATPEELAVNNDDCAICWDSMQAARKLPCGHLFHNSCLRSWLEQDTSCPTCRM
B2: G2BR peptide (Ube2g2 binding region of gp78, amino acids 574-600) (peptide, UniProt Q9UKV5 574-600, looked up)
peptide: SADERQRMLVQRKDELLQQARKRFLNK
B3: Ube2g2 (enzyme)
chain: T1 sequence (P60604 1-165)

Experiments:
GST-gp78CΔ577-643 = test: Autoubiquitylation of GST-gp78CΔ577-643 with Ube2g2; type: biochemical, human; conditions: GST-gp78CΔ577-643, bead-bound, Ube2g2, E1; anti-ubiquitin immunoblot
In short: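 Glutathione Sepharose-bound GST fusion of the gp78 cytoplasmic tail truncated at aa 577, at the start of the G2BR, is incubated 90 min with Ube2g2 and E1, with or without synthetic or recombinant G2BR-derived peptides added in trans. After washing, ubiquitylated bead-bound material is resolved by SDS-PAGE and immunoblotted with anti-ubiquitin.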

Ube2g2Δ96-108 [1] = test: Ubiquitin loading of Ube2g2Δ96-108; type: biochemical; conditions: Ube2g2Δ96-108, printed 'almost 75%'; 4 μM G2BR, 30°C
Ube2g2 [2] = biological target: T1, Ube2g2; test: Ubiquitin loading of Ube2g2; type: biochemical
Ub-GFP-His6 = test: Ubiquitylation of Ub-GFP-His6 by gp78 cytoplasmic domain constructs; type: biochemical; conditions: ~500 nM Ub-GFP-His6, Flag-tagged ubiquitin
In short: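 Purified, bacterially expressed Ub-GFP-His6 (~500 nM) served as substrate for glutathione Sepharose-bound GST-gp78 lacking aa 577-643. Reactions were stopped with 2% SDS (final). After 10 min, samples were diluted to 0.1% SDS with 8 M urea in 50 mM Tris pH 7.4. Substrate was recovered on Ni2+ beads, washed, eluted and resolved by SDS-PAGE. In controls, substrate was added after termination; some reactions ran 60 min.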

Ube2g2:RING finger = test: Fraction of Ube2g2 bound to gp78 RING finger in discharge reactions; type: binding; conditions: 8 μM gp78 RING finger, peptide 4 μM
Ube2g2Δ96-108 [3] = test: Binding of G2BR to Ube2g2Δ96-108
Ube2g2:G2BR complex [4] = biological target: T2, Ube2g2:G2BR complex; test: NMR titration of Ube2g2:G2BR complex with gp78 RING finger; type: binding; conditions: for NMR Exchange timescale: Ube2g2:G2BR complex, pH 7.5, 25°C
In short: (§1)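 Purified gp78 RING finger is titrated into free Ube2g2 or the Ube2g2:G2BR complex in 50 mM Tris, 2 mM TCEP, pH 7.5, at 25°C, using 600 and 800 MHz spectrometers. Shifts of Ube2g2 peaks from free toward bound positions are followed. Kd comes from fitting peak positions against ligand:protein concentration.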

gp78 RING finger = test: Binding of G2BR to gp78 RING finger; design: species or system human; conditions: in the gp78 RING finger:Ube2g2:G2BR complex, separate binding experiments
UbcH5B = test: Ubiquitylation by HsHRD1, Trc8 and GST-gp78CΔ577-643 with UbcH5B as E2; type: biochemical; conditions: HsHRD1, Trc8 and GST-gp78CΔ577-643, UbcH5B as E2, G2BR added
In short: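 GST fusions of the HsHRD1 or Trc8 cytoplasmic tails, or of truncated gp78, were bound to glutathione Sepharose. They were incubated 90 min with E1 and the indicated E2, with or without the indicated peptides. Beads were then washed, and bead-bound ubiquitylated material was resolved by SDS-PAGE and immunoblotted with anti-ubiquitin.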

Ube2g2 [5] = biological target: T1, Ube2g2; test: NMR titration of Ube2g2 with G2BR peptides; type: binding; conditions: peptide with Ube2g2, 50 mM Tris, 2 mM TCEP, pH 7.5, 25°C
In short: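 Samples are in 50 mM Tris, 2 mM TCEP, pH 7.5, run at 25°C on 600 and 800 MHz spectrometers with triple-resonance cryoprobes. G2BR peptide is titrated into Ube2g2 and chemical shift perturbations of Ube2g2 resonances are mapped, backed by intermolecular NOESY, to define the binding surface.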

Ube2g2 [6] = biological target: T1, Ube2g2; test: ITC of Ube2g2 with G2BR peptides; type: binding
UbcH5C = conditions: ref Brzovic et al., 2006; cited from earlier work
Ube2g2:G2BRΔN complex = Ube2g2:G2BRΔN complex (UniProt P60604); test: NMR titration
Ube2g2 [7] = biological target: Ube2g2 (UniProt P60604); test: ITC
Ube2g2 [8] = biological target: Ube2g2 (UniProt P60604); test: NMR titration
Ube2g2:G2BRΔN = test: NMR titration of Ube2g2:G2BRΔN complex with gp78 RING finger; type: binding; conditions: Ube2g2 in presence of G2BRΔN, pH 7.5, 25°C
In short: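 For the NMR titration, samples were in 50 mM Tris, 2 mM TCEP, pH 7.5, at 25°C, on 600 and 800 MHz spectrometers with cryoprobes. gp78 RING finger was added stepwise, and Ube2g2 peak shifts from the free toward the bound position were followed. Kd was obtained by fitting peak positions against ligand:protein concentration ratio.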

Ube2g2~Ub = Ube2g2~Ub (Homo sapiens, UniProt P60604); test: Discharge of ubiquitin from Ube2g2~Ub; type: biochemical; conditions: 8 μM gp78 RING finger, Ub 80 μM, 50 mM Tris pH 7.4, 25°C
Ube2g2:G2BR complex [9] = biological target: T3, Ube2g2:G2BR complex; test: NMR titration
Ube2g2 [10] = biological target: B3; test: NMR titration
Ube2g2 [11] = biological target: T1, Ube2g2; test: NMR titration of Ube2g2 with gp78 RING finger; type: binding; conditions: Ube2g2 without G2BR, pH 7.5, 25°C
In short: as §1

Ube2g2 [12] = biological target: B3; test: ITC
Ube2g2 [13] = biological target: B3; test: ITC; remark: listed apart in the source
Ube2g2 [14] = biological target: B3; test: NMR titration; remark: listed apart in the source
[15] = biological target: B2; test: NMR titration

## SADERQRMLVQRKDELLQQARKRFLNK [G2BR]
GST-gp78CΔ577-643
  effect of peptide in trans on ubiquitylation of truncated gp78: marked increase in ubiquitylation of truncated gp78
Ube2g2Δ96-108 [1]
  decrease of the G2BR effect on ubiquitin loading by deletion of aa 96-108: ~75%
Ube2g2 [2]; 12°C, with G2BR
  E2 loading with ubiquitin: almost no detectable loading
Ube2g2 [2]; 30°C, 4 μM (saturating) peptide, 100 nM E1, Ub K0, versus Scr, average of two experiments
  effect on rate of E2 loading with ubiquitin: marked decrease in the rate of E2 loading
Ube2g2 [2]; in presence of G2BR (discussion)
  formation of Ube2g2~Ub: substantial delay in formation of Ube2g2~Ub
Ub-GFP-His6
  effect of G2BR on ubiquitylation of Ub-GFP-His6 by GST-gp78CΔ577-643: substantially increased
Ube2g2:RING finger
  Ube2g2 bound (Ube2g2:RING finger): > 50%
Ube2g2Δ96-108 [3]
  G2BR binding to Ube2g2Δ96-108: G2BR binding was retained
Ube2g2:G2BR complex [4]; Ube2g2:G2BR versus Ube2g2, abstract
  increase in affinity between the E2 and RING finger caused by G2BR binding: ~ 50 fold
gp78 RING finger
  RING finger - G2BR direct interaction: do not directly interact
UbcH5B
  effect on ubiquitylation with UbcH5B: not increased
Ube2g2 [5]
  NMR Exchange timescale: slow exchange and slow
Ube2g2 [6]; ITC, 25°C
  ΔG (free energy change): -10.45 kcal/mol
  ΔH: -56.3(±0.01) kJ mol^-1
  ΔS: -41.8(±0.04) J K^-1 mol^-1T^-1
Ube2g2 [6]; versus ubiquitin (~300 μM)
  higher affinity for Ube2g2 of G2BR than of ubiquitin: over 10,000 fold

## ubiquitin
UbcH5C
  Kd: ~300 µM

## gp78 RING finger (aa 313-380) (from UniProt Q9UKV5 313-380) (domain or fragment)
Ube2g2:G2BRΔN complex
  Kd: 29 µM

## G2BRΔN (peptide)
Ube2g2 [7]
  Kd: 0.74 µM
  dH: -2.34 kcal/mol

## G2BRΔC (peptide)
Ube2g2 [8]
  Kd: 192 µM

## B1
Ube2g2:G2BRΔN; 50 mM Tris, 2 mM TCEP
  Kd: 29 µM
Ube2g2:G2BRΔN
  NMR Exchange timescale: fast
Ube2g2~Ub
  loss of Ub-bound Ube2g2: markedly accelerated
Ube2g2:G2BR complex [9]
  Kd: 3 ± 1 µM
Ube2g2 [10]
  Kd: 144 ± 10 µM
Ube2g2:G2BR complex [4]
  NMR Exchange timescale: fast exchange
Ube2g2:G2BR complex [4]; listed as gp78-RING
  NMR Exchange timescale: fast
Ube2g2:G2BR complex [4]; Ube2g2:G2BR versus Ube2g2
  decrease of Kd of gp78 RING finger for Ube2g2 in presence of G2BR: ~ 48 fold
Ube2g2 [11]
  NMR Exchange timescale: fast exchange
Ube2g2 [11]; listed as gp78-RING
  NMR Exchange timescale: fast

## B2
Ube2g2 [12]
  stoichiometry N: 1
Ube2g2 [13]
  Kd: 0.021 ± 0.004 µM
  dH: -13.456 ± 0.00239 kcal/mol
Ube2g2 [14]
  Kd: < 1 µM

## B3
[15]
  stoichiometry N: 1

Source: publication PMC3050579 (Molecular cell, 2009)
